Assay outcomes as filed in PubChem BioAssay.
Xi reactivation – activators of inactive X chromosome reactivation, primary screen, imaging, XiGFP fibroblasts, GFP high-content imaging, set 2; actives 0.055% (n = 360,000); XiGFP mouse fibroblasts, % GFP-positive cells imaging, 3 d; cells co-treated with 5-aza-dC sensitizer; scaled so ellipticine positive control = 100%; AID 743238, 2013; activation, % at 7.58 µM;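 active means mean normalized replicate activation at least 10% and every replicate at or above 10%; inconclusive means only one of the two criteria met; inactive means mean below 10% and not all replicates reach 10%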
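System: XiGFP fibroblasts, SV40-immortalized. Medium: DMEM plus 5-aza-dC sensitizer. Doses: single point. Timing: 3 d treatment, 15 min room-temperature fixation. Control set: ellipticine 6 µM.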
Cneo AK release – Cryptococcus neoformans cell lysis inducers, primary screen, AK release luminescence, single concentration; C. neoformans lysis, adenylate kinase release luminescence, 4 h; normalised: neutral wells 0, clomiphene wells 100; lysis activity, % at 15 µM; actives 0.2% (n = 360,000);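 active means mean lysis activity across replicates of at least 80%, whatever share of replicates individually reach that level; inactive means mean lysis activity below 80%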
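Material: C. neoformans cells; Schedule: 4 h static compound exposure, 37 °C, read 1 h post-reagent; Measured by: adenylate kinase release luminescence; Read-out: signal increase indicating cell lysis; Controls: Clomiphene as positive lysis control.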
Statin myotox sup – suppressors of statin myotoxicity in C2C12 myotubes, primary screen, cell-based, single point, plate reader | AID 602340, 2012 | C2C12 myotubes + simvastatin, ATP luminescence, 48 h; scaled: DMSO 0, geranylgeraniol control 100 | rescue of ATP level, % at 7.49 µM | actives 0.78% (n = 330,000);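 active means mean ATP rescue above about 67%, or every replicate alone reaching that limit, limit read from the data, passing the limit was not always enough; inconclusive means no clear call, values can overlap the other calls; inactive means mean under the limit and some replicate under it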;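 further: myotubes were challenged with 10 µM simvastatin during compound exposure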
DENV2 CPE rescue – inhibitors of DENV2 cytopathic effect, primary screen, cell-based, plate reader, single concentration | actives 1.7% (n = 350,000) | AID 651640, 2012 | CPE inhibition, % at 9.99 µM | DENV2-infected cells, cytopathic effect rescue; in the data active means CPE inhibition above about 20%, passing the limit was not always enough; inconclusive means no clear call, values can overlap the other calls; tested in BHK-21 cells
Of the large screens only hits and unclear results are named; the others gave an inactive call; ! = not active in a repeat. An excerpt weighted towards active compounds, which were near 2.1% of everything screened.

COc1ccc(S(=O)(=O)Nc2ccc3c(c2)C(=O)N([C@H](C)CO)C[C@H](C)[C@H](CN(C)S(=O)(=O)c2cccs2)OCCCC[C@H](C)O3)cc1	Statin myotox sup 97.0
c1ccc(OCCOCCOc2ccccc2)cc1	none (no result: DENV2 CPE rescue)
C[C@H](CO)N1C[C@H](C)[C@H](CN(C)S(C)(=O)=O)Oc2ccc(NS(C)(=O)=O)cc2C1=O	none
COc1cc(OC)cc(-c2c(C#Cc3ccsc3)c3cc(-c4cc(OC)c(OC)c(OC)c4)ccc3n2C)c1	DENV2 CPE rescue 37.9
Cn1c(SCC(=O)N2CCN(C(=O)c3ccco3)CC2)nnc1-c1ccc(NS(C)(=O)=O)cc1	Statin myotox sup 98
COCC#Cc1ccc2c(c1)O[C@H](CN(C)Cc1ccncc1)[C@@H](C)CN([C@@H](C)CO)S2(=O)=O	none
O=C(c1ccccc1)c1c2c(cc3sc4ccccc4[n+]13)-c1cccc3cccc-2c13	Xi reactivation 73 (no result: Statin myotox sup, DENV2 CPE rescue)
CC(C)CC#Cc1cnc2c(c1)C(=O)N([C@H](C)CO)C[C@H](C)[C@@H](CN(C)C(=O)c1ccc3c(c1)OCO3)O2	none
Cc1ccc(S(=O)(=O)N[C@H]2CC[C@H](CC(=O)NC3CCCCC3)O[C@H]2CO)cc1	none
Cc1ccc(SC[C@H](Cc2ccccc2)N2CC[C@@H](C)CCC2=O)cc1	DENV2 CPE rescue 94
CCn1c2ccccc2c2cc(NC(=O)COC(=O)c3cc(OC)c(OC)cc3OC)ccc21	DENV2 CPE rescue 41 (no result: Statin myotox sup)
O=S(=O)(c1ccccc1)N1CCCCN2[C@H](CO)[C@@H](c3ccc(C#Cc4ccccc4)cc3)[C@@H]2C1	none (no result: Xi reactivation, Statin myotox sup)
O=C(C[C@H]1CC[C@H](NC(=O)c2cnccn2)[C@H](CO)O1)NCc1ccccc1F	none
C[C@H]1CN([C@@H](C)CO)C(=O)Cc2cc(NC(=O)CCCCCC(=O)Nc3ccccc3N)ccc2O[C@H]1CN(C)Cc1ccc(C(F)(F)F)cc1	Statin myotox sup 111, DENV2 CPE rescue 80
COc1ccc(CNC(=O)c2cc(S(=O)(=O)N3CCOCC3)cn2C)cc1	none
COc1ccc2c3c([nH]c2c1)[C@H](CO)N(C(=O)C1CCOCC1)CC31CCN(S(C)(=O)=O)CC1	DENV2 CPE rescue 34.5 (no result: Cneo AK release, Statin myotox sup)
COc1ccc(NC(=O)N(C)C[C@@H]2Oc3ccc(NC(=O)Nc4ccccc4)cc3CC(=O)N([C@@H](C)CO)C[C@@H]2C)cc1	DENV2 CPE rescue 25.4
CCS(=O)(=O)N1CCCCN2[C@@H](CO)[C@@H](c3ccc(-c4ccc(C#N)cc4)cc3)[C@@H]2C1	DENV2 CPE rescue 45
C[C@@H]1CN([C@H](C)CO)C(=O)CCCn2cc(nn2)CO[C@@H]1CN(C)S(=O)(=O)c1ccc(Oc2ccccc2)cc1	none
CN1C(=O)c2cc(NC(=O)c3cscn3)ccc2OC[C@@H]2O[C@@H](CC(=O)NCC3CC3)CC[C@@H]21	none
C[C@H](O)C#Cc1ccc2c(c1)O[C@@H](CN(C)C(=O)C1CCCCC1)[C@@H](C)CN([C@H](C)CO)S2(=O)=O	none
CN1c2ccc(-c3ccc(F)cc3)cc2[C@@H]2[C@@H](CCN2C(=O)C2CCOCC2)[C@@H]1CO	Cneo AK release 81, DENV2 CPE rescue inconclusive
COC(=O)c1ccc2nc(-c3ccccc3)c(Cc3ccsc3)n2c1	none (no result: Xi reactivation)
COc1ccc(NC(=O)N(C)C[C@@H]2OCCCC[C@@H](C)Oc3ccc(NS(=O)(=O)c4ccc(OC)cc4)cc3C(=O)N([C@@H](C)CO)C[C@H]2C)cc1	DENV2 CPE rescue inconclusive (no result: Statin myotox sup)
C[C@@H]1CN([C@H](C)CO)C(=O)c2cc(NC(=O)c3ccncc3)ccc2O[C@@H](C)CCCCO[C@H]1CN(C)C(=O)Nc1ccc(C(F)(F)F)cc1	none (no result: Statin myotox sup)
C[C@H](CO)N1C[C@H](C)[C@@H](CN(C)CC2CCCCC2)Oc2ccc(NC(=O)C3CCCCC3)cc2C1=O	DENV2 CPE rescue 23
S=C(Nc1cccc(Cl)c1)Nc1ccccc1Oc1ccccc1	none (no result: Xi reactivation, DENV2 CPE rescue)
COc1cccc(NC(=O)N2CC(=O)N3[C@H](C2)[C@@H](c2ccc(C#CC4CCCC4)cc2)[C@@H]3CO)c1	DENV2 CPE rescue 38 (no result: Cneo AK release, Statin myotox sup)
C[C@H](CO)N1C[C@H](C)[C@@H](CN(C)C(=O)Nc2cccc3ccccc23)Oc2c(cccc2N(C)C)C1=O	Cneo AK release 83, DENV2 CPE rescue 21
Oc1c(N=Nc2ccc(F)cc2)ccc2ccccc12	none
COc1cc(C)ccc1OCCCOc1c(Cl)cccc1Cl	none (no result: Statin myotox sup)
O=C(NCc1ccccc1)/C(=C\c1cccc([N+](=O)[O-])c1)NC(=O)c1ccco1	DENV2 CPE rescue 46
CC(=O)c1cccc(NC(=O)c2ccc(NC(=O)CCS(=O)(=O)c3cccs3)cc2)c1	DENV2 CPE rescue 27.9
OC[C@@H]1[C@@H](c2ccc(-c3cccc(F)c3)cc2)[C@@H]2CN(CCC(F)(F)F)CCCCN12	none
Cc1cccc(N(C(=O)Cn2nnc(-c3ccccc3F)n2)C(C(=O)NC(C)(C)C)c2ccncc2)c1 (stereo not given)	none (no result: Cneo AK release, Statin myotox sup)
C[C@@H]1CN([C@H](C)CO)C(=O)c2cc(NC(=O)C3CCCCC3)ccc2O[C@@H]1CN(C)S(C)(=O)=O	DENV2 CPE rescue 24
O=C(C[C@@H]1CC[C@@H]2[C@H](COC[C@H](O)CN2C(=O)c2ccccc2F)O1)NCc1ccccc1	DENV2 CPE rescue inconclusive
COc1cccc(-c2ccc(C3[C@@H]4CN(S(=O)(=O)c5cn(C)cn5)C[C@H]3N4)cc2)c1 (stereo not given in full)	DENV2 CPE rescue 131! (no result: Cneo AK release, Statin myotox sup)
COc1ccc2c3c(n(C)c2c1)[C@H](CO)N(C(=O)C1CC1)CC31CCN(C(=O)c2ccncc2)CC1	DENV2 CPE rescue 32 (no result: Cneo AK release, Statin myotox sup)
CCCNC(=O)N1C[C@H](O)COC[C@@H]2O[C@@H](CC(=O)N3CCOCC3)CC[C@H]21	DENV2 CPE rescue 107.8
CCOC(=O)c1nn(C23CC4CC(CC(C4)C2)C3)c2c1C(=O)N(c1ccc(C)cc1)C2=O	Statin myotox sup 121 (no result: Xi reactivation, Cneo AK release, DENV2 CPE rescue)
O=C1CC(SC(=Nc2ccccc2)Nc2ccccc2)C(=O)N1c1cccc2ccccc12 (stereo not given)	Statin myotox sup 120 (no result: Xi reactivation, DENV2 CPE rescue)
Nc1nc(-c2ccc([N+](=O)[O-])cc2)cc(=O)[nH]1	DENV2 CPE rescue 133
Cc1cc(Br)ccc1NC(=O)CN(C)C(=O)COc1cccc2c1OC(C)(C)C2	DENV2 CPE rescue 91
